MC4R barr agon: MC4R agonists recruiting beta-arrestin, primary screen, cell-based, luminescence, agonist arm of biased-ligand search | activation, % at 8.9 µM | Melanocortin receptor 4 (Homo sapiens), P32245 | U2OS MC4R beta-arrestin complementation; percent of melanotan II response, DMSO zero | AID 540308, 2011 | 0.98% of 360,000 active;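 active means activation above a per-plate cutoff, the mean activation of sample wells on that plate plus 3 SD, cut at about 8% in these data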
m5-HT2A agonist: mouse Htr2a agonists via beta-arrestin recruitment, primary screen, cell-based, luminescence; 5-hydroxytryptamine receptor 2A (Mus musculus), P35363; CHO-K1 mHTR2A beta-arrestin complementation; percent of 30 µM serotonin response; activation, % at 7.6 µM; 0.66% of 360,000 active; AID 624169, 2012;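 active means activation above a run cutoff, the mean activation of all tested compounds plus 3 SD, cut at about 14% in these data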
FXN GAA850 act: FXN promoter activators, primary screen, cell-based, luciferase luminescence, HEK293 lucGAA850. activation, % at 6 µM. 0.56% of 360,000 active. HEK293 lucGAA850 FXN promoter luciferase reporter, 24 h; percent of 10 µM SAHA response. AID 540364, 2011;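 active means activation above the average of all compounds screened plus 3 SD, cutoff fixed separately per campaign, cut at about 7.5% in these data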
MC4R antagonist: MC4R antagonists of cAMP signaling, primary screen, cell-based, TR-FRET, antagonist arm of biased-ligand search; Melanocortin receptor 4 (Homo sapiens), P32245; MC4R-expressing cells, MTII-stimulated cAMP, LANCE TR-FRET; inhibition, % at 6.5 µM; 0.48% of 360,000 active;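 active means inhibition above its plate's cutoff, the mean of tested wells on that plate plus 3 SD, cut at about 29% in these data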
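Assay system: U2OS-MC4R stable cell line; Also added: Melanotan II; Technique: Eu-cAMP/anti-cAMP TR-FRET, emission 671 nm; Times: 30-min compound, 1-h challenge, 1-h detection, room temperature.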
AHR act: AHR activators, primary screen, cell-based, luminescence, luciferase reporter, human; Aryl hydrocarbon receptor (Homo sapiens), P35869; AHR-responsive luciferase reporter cells; activation, % at 5 µM; 2.5% of 320,000 active; in the data active means activation above about 47%
AHR act cf: AHR activators, confirmation, cell-based, luminescence, luciferase reporter, human; shares compounds with AHR act; human cells, AHR-responsive luciferase reporter; activation, % at 9 µM; 87% of 2,300 active; AID 2845, 2010; in the data active means activation above about 49%;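 further: HepG2 hepatoma cells carrying a DRE-driven firefly luciferase reporter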
PXR act counter: human PXR activators, counter-screen for AHR activator project, cell-based, luciferase luminescence. shares compounds with AHR act. cell-based PXR reporter. activation, % at 11.6 µM. 88% of 2,300 active. AID 434939, 2010; in the data active means activation above about 11%;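 further: human hepatoma DPX-2 cells expressing full-length human PXR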
Numbers stand for hits; – = inactive; · = no result shown. Only some compounds are listed: those with a hit (about 4.7% of all), similar ones and a draw of the others.

SMILES	MC4R barr agon	m5-HT2A agonist	FXN GAA850 act	MC4R antagonist	AHR act	AHR act cf	PXR act counter
C/C(=N\NC(=O)c1ccccc1-n1cccc1)C1CC1	–	–	–	–	98	–	–
Cn1c(NC(=O)CCc2ccccc2)cc(=O)n(C)c1=O	–	–	–	–	148.6	108.6	24.5
Cc1ccc(C2Nc3ccccc3-c3nc4ccccc4n32)o1 (stereo not given)	–	–	–	–	116	74	53
CCCCN(CC)C(=O)CSc1nc2n[nH]c(C)c2c(=N)n1-c1cccc(C)c1	–	–	–	–	86	–	147
COc1ccc2[nH]cc(CCNC(=O)c3ccco3)c2c1	–	–	–	–	–	·	·
COc1cc(NC(=O)c2ccccc2)c(OC)cc1NC(C)=O	–	–	–	–	86	113	11
COc1ccccc1NC(=O)CCn1c(=S)oc2ccccc21	–	–	–	–	–	·	·
Clc1ccc(-c2n[nH]c3c2CCC3)cc1Cl	–	–	–	–	100	99	21
O=C(Nc1ccc(Cl)cc1)c1cccc(S(=O)(=O)Nc2ccccn2)c1	–	–	–	–	91	77	34
N#Cc1ccc(C23OCCN2CCn2nc4ccccc4c23)cc1 (stereo not given)	–	–	–	–	103	109	95
C=CCSc1nnc(NC(=O)C2CC(=O)N(Cc3ccc(C)cc3)C2)s1 (stereo not given)	–	–	–	–	–	·	·
Cc1c(C(=O)N2c3ccccc3CC2C)oc2ccccc12 (stereo not given)	–	–	–	–	85	74	28
Clc1ccc2[nH]c3c(NCCCN4CCOCC4)ncnc3c2c1	–	–	–	–	82	–	37
COc1ccnc(Oc2ccc(C)cc2)c1C#N	–	–	–	–	–	·	·
Nc1c(C(=O)c2ccc(Cl)cc2)oc2ccccc12	–	–	–	–	113.3	169.0	16.4
COc1cccc(CN2CCC(C(=O)NC(C)c3cccc4ccccc34)CC2)c1 (stereo not given)	–	–	–	–	·	·	·
CC(C)NC(=O)C1C(c2ccc(C(F)(F)F)cc2)=Nc2ccccc2N1C(=O)c1cc2ccccc2[nH]1 (stereo not given)	·	–	·	·	·	·	·
CN1CCN(Cn2cc(/C=C/C(=O)c3ccccc3)c3ccccc32)CC1	–	–	–	–	85.7	110.0	47.0
Cc1nn(CSc2c(F)c(F)c(F)c(F)c2F)c(C)c1[N+](=O)[O-]	–	–	–	–	–	·	·
Cn1nc(C(=O)NCC(=O)Nc2ccc(F)c(F)c2)ccc1=O	–	–	–	–	·	·	·
CC(C)C(=O)N1CCC1(C)C(=O)Nc1ccccc1OC(F)F (stereo not given)	–	–	–	–	·	·	·
CCNC(=O)C1(C)CCCN(Cc2cccc(Oc3ccccc3)c2)C1 (stereo not given)	–	–	–	–	·	·	·
Cc1cccc(NC(=S)NN(Cc2ccccc2)c2ccccc2)c1C	–	–	–	–	116	108	214
CCc1ccc(-c2csc(-c3c[nH]c4ccccc34)n2)cc1	–	–	–	–	87	124	29
Cc1cccc(-c2nc(C#N)c(NC3CCCCC3)o2)c1	–	–	–	–	145	–	86
CCCN1Cc2cccc(C(=O)NCc3ccc4c(c3)OCO4)c2C1=O	–	–	–	–	80.3	50.4	140.5
CCc1ccc(C(=O)COC(=O)C2CCN(c3ccc(C(F)(F)F)cn3)CC2)cc1	–	–	–	–	–	·	·
CC(C)(C)S(=O)N1Cc2cc(C(=O)N[C@@H]3CCN(Cc4ccccc4)C3)nc(-c3cccc(-c4cc5ccccc5o4)c3)c2[C@@H]1CCO (stereo not given in full)	·	–	·	·	·	·	·
COc1ccc(C2=NCCn3nc4cc(C(F)(F)F)ccc4c32)cc1	–	–	–	–	80	69	42

Compound activity: PubChem, The Scripps Research Institute Molecular Screening Center
